Laboratory results as given in PMC9302452 (ACS Bio & Med Chem Au, 2022).

Tests used:
[1] = Tissue distribution after oral administration; type: in vivo; settings: male, SD, rat, 30 mg/kg
In short: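 Male SD animals received a single oral gavage of test compound at 30 mg/kg in 0.5% CMC-Na. Blood and tissues were collected at 0.25, 0.5, 2 and 4 h, with 3 animals per time point. Heparinised blood was centrifuged and plasma stored at −80 °C. Plasma and tissue concentrations were measured by LC/MS and expressed as tissue-to-plasma ratios.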

[2] = system: glucose/insulin-induced HepG2-IR cells; test: Oil red O lipid accumulation, glucose/insulin-induced HepG2-IR cells; type: cell-based; settings: high glucose/high insulin HepG2-IR, 10.0 μM, 48 h
In short: (§1)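 HepG2 steatosis models were induced two ways. Line 3 used DMEM with 10% FBS and 1% BSA plus palmitic (0.33 mM) and oleic (0.66 mM) acid, final 1.0 mM, for 24 h. Line 4 used high glucose and insulin. Cells received DMSO or 10.0 μM test compound for 48 h; Erra overexpression and shRNA knockdown served as controls. Cells were formaldehyde-fixed, stained with 0.5% oil red O in isopropanol for 30 min with hematoxylin counterstain, and lipid was quantified.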

[3] = target: T1, ERRα-LBD (Homo sapiens, UniProt P11474); test: AlphaScreen assay, interaction of ERRα-LBD with PGC1α peptide; type: binding
T1 sequence (P11474 193-421 limits assumed): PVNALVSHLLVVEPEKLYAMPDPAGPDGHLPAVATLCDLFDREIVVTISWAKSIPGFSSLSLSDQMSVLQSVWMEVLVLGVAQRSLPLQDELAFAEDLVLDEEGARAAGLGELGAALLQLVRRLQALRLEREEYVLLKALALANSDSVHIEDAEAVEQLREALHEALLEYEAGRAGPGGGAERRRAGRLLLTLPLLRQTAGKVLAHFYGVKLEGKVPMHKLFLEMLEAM
In short: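 AlphaScreen used a hexahistidine detection kit with 200 nM His-tagged ERRα-LBD and 50 nM biotinylated PGC1α cofactor peptide, plus donor and acceptor beads. Buffer was 50 mM MOPS, 50 mM NaF, 0.05 mM CHAPS and 0.1 mg/mL BSA at pH 7.4. Test compound was added as a serial dilution series, and EC50 was derived from enhancement of the LBD–peptide interaction.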

[4] = system: HepG2-IR cells; test: Glucose uptake assay in HepG2-IR cells; type: cell-based
In short: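 HepG2-IR cells were starved 2 h in serum-free medium, then washed in glucose-free KRPH buffer (HEPES, pH 7.4, 0.2% fatty-acid-free BSA). They were incubated 30 min in KRPH with 5.0 μM test compound, 5 mM D-glucose and 2-deoxy-D-[3H]glucose. After ice-cold PBS washes, cells were lysed in 0.5 M NaOH/0.1% SDS and neutralised with HCl. Uptake was read by liquid scintillation counting.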

[5] = target: T2, ERRα (Homo sapiens, UniProt P11474); test: Cellular thermal shift assay; type: cell-based; settings: HepG2 cells, concentration as low as 1.0 μM
T2 sequence (P11474 1-423): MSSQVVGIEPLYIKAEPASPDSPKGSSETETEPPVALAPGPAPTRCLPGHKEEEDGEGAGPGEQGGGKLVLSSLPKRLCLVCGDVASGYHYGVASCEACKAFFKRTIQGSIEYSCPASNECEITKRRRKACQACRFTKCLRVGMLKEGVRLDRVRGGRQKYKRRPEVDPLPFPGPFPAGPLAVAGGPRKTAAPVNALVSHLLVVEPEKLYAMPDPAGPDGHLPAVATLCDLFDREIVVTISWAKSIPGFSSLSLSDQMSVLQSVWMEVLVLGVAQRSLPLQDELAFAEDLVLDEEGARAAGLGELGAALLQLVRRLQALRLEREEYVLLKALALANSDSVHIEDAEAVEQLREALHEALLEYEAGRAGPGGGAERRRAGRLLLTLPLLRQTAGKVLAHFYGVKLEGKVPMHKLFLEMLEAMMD
In short: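 HepG2 cells grown to ~90% confluence were exposed to DMSO or test compound (1.0 or 5.0 μM in fresh medium) for 4 h at 37 °C, 5% CO2. Cells were harvested, washed, resuspended in PBS, split into seven aliquots and heated at 48–60 °C for 3 min. They were then held 10 min at room temperature and freeze-thawed thrice in liquid nitrogen. Lysates were spun 30 min at 4 °C and soluble ERRα was assessed by SDS-PAGE/western blot.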

[6] = target: T3, ERRα (Homo sapiens, UniProt P11474); test: Transient transfection mammalian two-hybrid reporter gene assay; settings: 5.0 μM, 24 h incubation, heterologous cell-based reporter assay
T3 sequence (P11474 193-421 limits assumed): T1 sequence (P11474 193-421 limits assumed)
T3 sequence (Q9UBK2 1-798 partner): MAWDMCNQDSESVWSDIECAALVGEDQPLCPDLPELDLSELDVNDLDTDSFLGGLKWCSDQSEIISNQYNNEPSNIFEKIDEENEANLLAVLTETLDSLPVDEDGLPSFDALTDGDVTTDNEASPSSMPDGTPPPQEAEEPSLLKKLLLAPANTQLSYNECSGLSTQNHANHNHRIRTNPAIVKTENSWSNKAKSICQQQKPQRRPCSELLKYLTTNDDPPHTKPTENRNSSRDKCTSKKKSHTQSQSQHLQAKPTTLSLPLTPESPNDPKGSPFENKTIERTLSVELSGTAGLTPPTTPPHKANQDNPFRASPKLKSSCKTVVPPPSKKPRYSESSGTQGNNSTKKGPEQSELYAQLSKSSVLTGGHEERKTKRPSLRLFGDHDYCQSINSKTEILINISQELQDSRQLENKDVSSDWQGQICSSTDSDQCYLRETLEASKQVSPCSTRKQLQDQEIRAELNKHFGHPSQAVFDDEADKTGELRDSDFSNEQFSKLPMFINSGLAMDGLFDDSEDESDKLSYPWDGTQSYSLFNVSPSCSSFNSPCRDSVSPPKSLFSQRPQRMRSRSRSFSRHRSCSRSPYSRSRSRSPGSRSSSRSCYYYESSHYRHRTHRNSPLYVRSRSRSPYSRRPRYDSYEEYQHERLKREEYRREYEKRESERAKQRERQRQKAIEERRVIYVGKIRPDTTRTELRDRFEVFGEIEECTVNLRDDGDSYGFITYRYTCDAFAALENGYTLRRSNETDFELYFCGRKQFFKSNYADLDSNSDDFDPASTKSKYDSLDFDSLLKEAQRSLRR
In short: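 HEK293T cells were seeded at 10,000/well in DMEM with 10% FBS. After 18–24 h they were lipofected with GAL4-DBD-ERRα-LBD (0.5 ng), pcDNA-PGC-1α (0.5 ng), pFR reporter (25 ng) and pRL-TK Renilla control (3.0 ng). Test compound was added at 5.0 μM 6 h post-transfection for a further 24 h, and firefly/Renilla luciferase was read by dual-luciferase assay.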

[7] = system: ERRγ; test: Real-time PCR, transcriptional level of ERRγ; type: cell-based; settings: 5.0 μM, 24 h incubation
In short: (§2)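 mRNA was quantified by real-time PCR with SYBR Premix Ex Taq under optimised conditions. Gene expression was normalised to Gapdh as the reference gene.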

[8] = system: PPARγ; test: Expression of other nuclear hormone receptors: PPARγ; type: cell-based; settings: Figure S3
[9] = system: ERRα; test: Real-time PCR, transcriptional level of ERRα; type: cell-based; settings: 5.0 μM, 24 h incubation
In short: as §2

[10] = system: ERα; test: Expression of other nuclear hormone receptors: ERα; type: cell-based; settings: Figure S3
[11] = system: ERγ; test: Expression of other nuclear hormone receptors: ERγ; type: cell-based; settings: Figure S3
[12] = system: ERβ; test: Expression of other nuclear hormone receptors: ERβ; type: cell-based; settings: Figure S3
[13] = Pharmacokinetics in SD rats; type: in vivo, rat
In short: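 Male Sprague–Dawley rats were dosed with test compound i.v. at 2.0 mg/kg or by oral gavage at 10 mg/kg. The formulation was 5% DMSO/95% hydroxypropyl-β-cyclodextrin (20% w/v) at 1 mg/mL. Orbital-sinus blood was drawn into heparin at 5, 15 and 30 min and at 1, 2, 4, 6, 8 and 24 h. Plasma was stored at −80 °C and quantified by LC/MS, and PK parameters were calculated.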

[14] = system: ERRβ; test: Real-time PCR, transcriptional level of ERRβ; type: cell-based; settings: 5.0 μM, 24 h incubation
In short: as §2

[15] = target: T2, ERRα; test: AAB-Luc cells stably expressing ERRα luciferase reporter; type: cell-based
In short: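 HEK293T cells were stably transduced at MOI 7 with a lentiviral AAB-GFP-Luc reporter. AAB is the ERRα response element, and the vector carries GFP and luciferase markers. The ERRα luciferase reporter read-out was multiplexed with a cell-viability assay. Test compounds were screened in three independent experiments.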

[16] = system: FFA-induced HepG2-IR cells; test: Oil red O lipid accumulation, FFA-induced HepG2-IR cells; type: cell-based; settings: palmitic acid (FFA) HepG2-IR, 10.0 μM, 48 h
In short: as §1

[17] = system: ERRα target genes in HepG2-IR cells; test: Expression of ERRα and target genes in HepG2-IR cells; type: cell-based
[18] = system: ERRα-targeted genes MCAD, PDK4, ATP5β; test: Quantitative real-time PCR of ERRα-targeted genes; type: cell-based
In short: as §2

[19] = system: Errα-LKO mice; test: Errα-LKO mice on HFD treated with compound; type: in vivo, mouse; settings: 30 mg/kg body weight
In short: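 Liver-specific Errα knockout mice came from crossing Errα-floxed with albumin-Cre mice. They were fed HFD for 8 weeks, then gavaged daily for 4 weeks with test compound (30 mg/kg) or PBS vehicle diluted in 0.5% CMC-Na. For IGTT, overnight-fasted mice received 1.0 g/kg glucose i.p. For ITT, 6 h-fasted mice received 0.5 U/kg human insulin i.p. Tail-vein glucose was read by glucometer. Liver glucose uptake was also measured; n = 5.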

[20] = system: HFD-induced obese mice; test: HFD-induced obese C57 mice, daily oral treatment for 4 weeks; type: in vivo, mouse
In short: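 C57 mice were made obese on HFD for 8 weeks; low-fat-diet mice served as controls. They were then gavaged daily for 4 weeks with test compound (10 or 30 mg/kg) or PBS vehicle diluted in 0.5% CMC-Na. Body weight and fasting glucose were tracked during dosing. Mice were fasted overnight and killed, and livers were taken for kit-based CS activity, mtDNA and SYBR qPCR (Gapdh reference); n = 5.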

[21] = system: HepG2-IR cells; test: Fatty acid oxidation assay in HepG2-IR cells; type: cell-based
In short: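 Insulin-resistant HepG2 (HepG2-IR) cells were treated with test compound or vehicle for 24 h. They were then incubated 1.5 h at 37 °C with 0.2 mM L-carnitine and 200 μM [14C(U)]palmitate (0.1 μCi/mL), compound still present. Released CO2 was trapped on methylbenzylamine/methanol-soaked paper after acidifying with 6 M HCl. Acid-soluble products in the supernatant were also counted by scintillation. Values were normalised to protein (BCA) from parallel wells.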

[22] = abdominal adipose tissue/plasma
[23] = male, Sprague-Dawley, rat, plasma, po, 10 mg/kg
[24] = 10 and 30 mg/kg/day oral, 4 weeks

## COc1ccc2c(=O)n(C)c(-c3ccccc3)nc2c1 [Compound 7, 7-methoxy-3-methyl-2-phenyl quinazolin-4(3H)-one]
[1]; [22]
  Kp at 0.25 h: 7.4
  Kp at 0.5 h: 30.1
  Kp at 2 h: 22.8
  Kp at 4 h: 235
[1]; liver/plasma
  Kp at 0.25 h: 58.9
  Kp at 0.5 h: 39.8
  Kp at 2 h: 28.6
  Kp at 4 h: 47.4
[2]
  Lipid accumulation (oil red O): significantly alleviated lipid accumulation
[3]
  EC50: 86 nM
[4]
  Glucose uptake: significantly enhanced
[5]
  Thermal degradation of ERRα: obviously inhibited thermal degradation of ERRα
[6]
  ERRα-driven luciferase activity: effectively improved the ERRα-driven luciferase activity
[7]
  Effect on transcriptional level of ERRγ: did not display an obvious effect
[8]
  Expression of PPARγ: not obviously affected
[9]
  Elevation of transcriptional level of ERRα: approximately 2.5 fold
[10]
  Expression of ERα: not obviously affected
[11]
  Expression of ERγ: not obviously affected
[12]
  Expression of ERβ: not obviously affected
[13]; SD rat, PO 10 mg/kg
  Maximum plasma concentration: 2.0 ± 0.45 µM
[13]; SD rat, PO 10 mg/kg vs IV 2 mg/kg, printed on the IV line of Table S1
  F (oral bioavailability): 9.0%
[13]; [23]
  Cmax: 531 ± 120 ng/mL
  Tmax: 15 min
[13]; male, Sprague-Dawley, rat, plasma, po, 10 mg/kg, AUC(0-∞), SD rat, PO 10 mg/kg
  AUC(0-inf): 383 ± 110 ng·h/mL
[14]
  Effect on transcriptional level of ERRβ: did not display an obvious effect
[15]
  EC50: 2700 nM
[16]
  Lipid accumulation (oil red O): significantly alleviated lipid accumulation
[17]
  Expression of ERRα target genes including Errα: increased by the molecule in a dose-dependent manner
[18]
  mRNA levels of ERRα downstream genes (MCAD, PDK4, ATP5β): dose-dependently elevated mRNA levels
[19]
  Effects on systemic and liver insulin resistance in Errα-LKO mice: almost completely abolished
[20]; [24]
  Body weight: did not obviously affect body weight
  Glucose tolerance (IGTT): improved glucose tolerance
  Insulin resistance (ITT): improved glucose tolerance and insulin resistance
[20]; 10 and 30 mg/kg/day oral, 4 weeks, vs vehicle
  Fasting glucose levels: decreased fasting glucose levels
[20]; HFD-elevated level
  Plasma FFA: attenuated
  Plasma TC: attenuated
  Plasma TG: attenuated
  Plasma insulin: attenuated
[20]; both 10 and 30 mg/kg
  Transcription of Errα and target genes (Pdk4, Atp5β, Pgc1α) in mouse liver: significantly elevated transcription
[20]; compound-treated group
  Expression of FFA oxidation genes Mcad and Cpt1a in liver: obviously enhanced
[20]; compound-treated vs PBS-fed mice
  Food intake: similar
[20]; daily oral
  Serum ALT level: dampened
  Serum AST level: dampened
[20]; daily oral, both 10 and 30 mg/kg
  Hepatic steatosis (Oil red O and HE staining): potently mitigated hepatic steatosis
[20]; liver
  CS activity: higher CS activity
  Copy number of mitochondrial DNA: elevated
[20]; liver tissue
  Fatty acid oxidation: higher
[20]; liver, western blot
  Protein levels of AOX1, Cytochrome C, SDH, CPT1A: elevated
[20]; metabolic cage
  Oxygen consumption: elevated oxygen consumption
[20]; western blot
  Protein levels of ERRα, PDK4, MCAD, ATP5β in liver: significantly increased protein levels
[20]; western blot of liver tissue
  Akt signaling pathways in the liver (p-Akt/total Akt): significantly sensitized Akt signaling pathways
[21]
  Fatty acid oxidation: significantly enhanced
